# The list is not random: actives were taken first. Their share in the collection is about 2.2%.
# ASAP1 inh: inhibitors of human ASAP1 ArfGAP activity | Q9ULH1 | ASAP1-stimulated ARF1 GTP hydrolysis, GDP FP detection | inhibition, % at 16.5 µM | hit rate 0.19% among 360,000 | AID 624377; in the data active = inhibition above about 25%
# Target sequence (Q9ULH1 325-724 limits assumed): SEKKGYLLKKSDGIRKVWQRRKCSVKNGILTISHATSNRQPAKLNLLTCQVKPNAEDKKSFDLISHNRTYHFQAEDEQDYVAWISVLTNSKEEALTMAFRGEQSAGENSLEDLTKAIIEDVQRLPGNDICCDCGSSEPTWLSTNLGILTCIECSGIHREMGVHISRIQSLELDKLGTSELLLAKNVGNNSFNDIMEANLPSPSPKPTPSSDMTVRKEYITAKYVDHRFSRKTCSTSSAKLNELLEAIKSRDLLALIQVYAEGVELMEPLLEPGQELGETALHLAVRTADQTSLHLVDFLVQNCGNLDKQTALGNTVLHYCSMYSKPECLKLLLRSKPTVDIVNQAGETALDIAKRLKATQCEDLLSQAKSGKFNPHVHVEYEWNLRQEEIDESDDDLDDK
# NadD inh: NadD (S. aureus) enzyme inhibition | purified NadD enzyme, colorimetric absorbance read-out | inhibition, % at 20 µM | hit rate 0.78% among 360,000 | AID 602399; in the data active = inhibition above about 26%
# rCAG binder-1: molecules binding r(CAG) RNA repeats. r(CAG) RNA repeat, TO-PRO-1 dye displacement fluorescence. inhibition, % at 3 µM. hit rate 1.3% among 370,000;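 active = inhibition above the plate cutoff, the mean of all test compounds on that plate plus 3 SD, cut at about 35% in these data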;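 note: higher means more dye released from RNA so lower well fluorescence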
# ARFGAP1 inhibitor: inhibits rat ARF GTPase activating protein 1; Arfgap1-stimulated ARF1 GTP hydrolysis, GDP FP detection; inhibition, % at 16.5 µM; hit rate 0.26% among 360,000;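 active = inhibition above a per-plate limit, mean inhibition of low control wells plus 3 SD, cut at about 25% in these data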
# Target sequence (Q62848 1-136 limits assumed): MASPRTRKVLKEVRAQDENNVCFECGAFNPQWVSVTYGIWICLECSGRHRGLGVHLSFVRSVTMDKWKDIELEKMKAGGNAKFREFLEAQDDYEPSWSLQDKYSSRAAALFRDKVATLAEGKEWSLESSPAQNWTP
#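 Assay system: Rat Arfgap1 GAP domain (His6, aa 1-136), purified enzyme | Buffer or medium: HEPES 25 mM pH 7.5, NaCl 150 mM, MgCl2, DTT | Schedule: GTP hydrolysis reaction 2 h at 25 °C | Signal: FP of antibody-bound GDP Alexa 633 tracer, ex 620/em 688 nm | Measure: Percent inhibition of Arfgap1-stimulated GTP hydrolysis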
# rCAG binder conf: r(CAG) RNA repeat binding, confirmation; TO-PRO-1 dye displacement fluorescence; hit rate 70% among 4,300; inhibition, % at 3 µM; shares compounds with rCAG binder-1; AID 652065;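 active = inhibition above a per-plate cutoff, the mean inhibition of sample wells plus 3 SD, cut at about 35% in these data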;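 note: loss of TO-PRO-1 fluorescence as compound displaces dye from 1x1 AA loop RNA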
# dCAG dye counter: disrupts DNA CAG TO-PRO-1 complex, flagging rCAG hits; shares compounds with rCAG binder-1; d(CAG) DNA oligo TO-PRO-1 dye displacement, fluorescence; inhibition, % at 3 µM; hit rate 94% among 4,300;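 active = inhibition above its plate's cutoff, the mean test-well inhibition plus 3 SD, cut at about 4.8% in these data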;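 note: hits displace the dye from DNA and so lower well fluorescence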
# DNA CAG DR: disrupts DNA CAG TO-PRO-1 complex in dose response. shares compounds with rCAG binder-1. DNA CAG/GTC duplex TO-PRO-1 dye displacement fluorescence. IC50, µM. hit rate 20% among 250. AID 686960; in the data active = IC50 below about 10 µM
# dCAG TOPRO ctr: inhibits DNA CAG/GTC TO-PRO-1 complex, rCAG binder counter-screen; shares compounds with rCAG binder-1; d(CAG) DNA duplex TO-PRO-1 dye displacement, fluorescence; IC50, µM; hit rate 80% among 30
# rCAG binder-2: r(CAG) repeat RNA binding, TO-PRO-1 displacement. shares compounds with rCAG binder-1. r(CAG) RNA TO-PRO-1 dye displacement, fluorescence. IC50, µM. hit rate 100% among 30. AID 720651
# Hits are given with their value; i = inactive; nt = no result given. Unless noted, the rule behind the calls is not given here.
SMILES,ASAP1 inh,NadD inh,rCAG binder-1,ARFGAP1 inhibitor,rCAG binder conf,dCAG dye counter,others
Cc1cc2c(cc1C)NC(=O)C(C)CN2 (stereo not drawn),i,i,i,i,nt,nt,
COC(=O)c1cc2c(c3c4cc(C)ccc4n(S(=O)(=O)c4ccc(C)cc4)c13)C(=O)N(Cc1ccc(N(C)C)cc1)C2,i,nt,i,i,nt,nt,
O=C(N/N=C/c1ccc(F)cc1)c1cc(-c2ccc3c(c2)OCO3)n[nH]1,i,i,i,i,nt,nt,
CC1(C(=O)NS(=O)(=O)c2cccc(Cl)c2)CCN1C(=O)Cc1ccc(-c2ccccc2)cc1 (stereo not drawn),i,i,74,i,68,29,
Cc1cc(F)ccc1-c1cc(C(=O)NC(C)C)[nH]n1,i,i,i,i,nt,nt,
CN(c1ccc(OCC(=O)Nc2cc(Cl)ccc2C(=O)O)cc1)S(=O)(=O)c1ccc(F)cc1,i,i,77,i,74,34,DNA CAG DR=6.2;dCAG TOPRO ctr=2.5;rCAG binder-2=1.2
CCn1c(COc2ccc(Cl)cc2)nnc1SCC(=O)Nc1ccc(Oc2ccccc2)cc1,nt,nt,i,nt,nt,nt,
Cc1ccc(Oc2ccc(NS(=O)(=O)c3cccc(C(=O)O)c3)cc2)cc1,i,i,38.0,i,38.4,10.4,
COCCNC(=O)C1Nc2ccc(C(F)(F)F)cc2C2C=CCC12 (stereo not drawn),i,i,44,i,i,i,
COc1ccc(NC(=O)Nc2nc(C(N)Cc3ccc(C(F)(F)F)cc3)cs2)cc1 (stereo not drawn),i,i,37,i,i,i,
O=C(NCc1cccc(Cl)c1)c1ccc(S(=O)(=O)Nc2cccc(C(F)(F)F)c2)cc1,i,i,42,i,45,9.1,
CCCc1cc(-c2n[nH]c(C)c2-c2ccc(C(=O)OCC)o2)c(O)cc1O,i,i,i,i,nt,nt,
NNC(=S)Nc1cccc(-c2n[nH]c(=S)o2)c1,i,i,51,i,i,6.8,
O=C(O/N=C1\CCCc2ccccc21)c1cccs1,i,i,i,i,nt,nt,
COc1cccc(C(=O)Oc2ccc(/C=N/Nc3ccc(C(=O)O)cc3)cc2OC)c1,i,i,70,i,67,25,
Cc1cc(-c2n[nH]c(=S)n2N=Cc2cccc(Oc3ccccc3)c2)n[nH]1,nt,nt,46,nt,i,7.9,
O=C(Nn1c(O)c(C=C2N=c3ccccc3=N2)sc1=S)c1ccccc1Cl,i,i,63,i,i,11,
COc1ccc(C2c3[nH]c4ccccc4c3C[C@H]3C(=O)N(c4ccccc4C(=O)N4CCC[C@@H]4C(=O)O)C(=O)N23)cc1 (stereo partly drawn),i,i,i,i,nt,nt,
Cc1n[nH]c(=O)c2c(NC(=O)CSc3c(Cl)cccc3Cl)oc(C)c12,i,i,i,i,nt,nt,
COC(=O)[C@]12C[C@H](CC(=O)N3CCN(C(=O)C4CC4)CC3)C(=O)N(CCC3=CCCCC3)C1=C[C@H](COCc1ccccc1)O[C@@H]2C,i,nt,i,i,nt,nt,
O=C(NCC1CCN(C(=O)C(=O)c2cccs2)CC1)c1ccc2ccccc2c1,i,nt,i,i,nt,nt,
S=c1[nH]nc(COc2ccccc2)n1/N=C/c1cccc(Br)c1,i,i,42,i,44,14,
Cc1ccc(CSc2nnc(-c3cccc(S(=O)(=O)N4CCOCC4)c3)n2CC(C)C)cc1,i,i,49,i,i,i,
COC[C@H]1CCCN1c1cccc2c1S(=O)(=O)N1CC[C@@H](C1)O2,nt,nt,i,nt,nt,nt,
O=C(Cc1cccc(C(F)(F)F)c1)NCc1cccc(Cl)c1,i,i,i,i,nt,nt,
SMILES,ASAP1 inh,NadD inh,rCAG binder-1,ARFGAP1 inhibitor,rCAG binder conf,dCAG dye counter,others
COc1cc(C(=O)NC2CCCCN(Cc3ccc(Cl)cc3)C2=O)cc(OC)c1OC (stereo not drawn),nt,nt,i,nt,nt,nt,
Cc1ccc([C@H]2C(C(=O)O)=CC[C@@H](c3cccs3)N2S(=O)(=O)c2ccc(C)cc2)cc1,i,i,61,i,48,17,
O=S(=O)(Nc1nc2ccccc2nc1NCC1CCCO1)c1ccccc1 (stereo not drawn),i,i,i,i,nt,nt,
Nc1ccn([C@@H]2O[C@H](C(=O)N[C@H](Cc3ccccc3)C(=O)N3CCN(CC(=O)N4CCCC4)CC3)[C@@H](O)[C@H]2O)c(=O)n1,i,nt,i,i,nt,nt,
COc1ccc(Cl)cc1Nc1nc(-c2sc(NC(=O)c3ccco3)nc2C)cs1,i,i,35.4,i,i,17.0,
COc1ccc(/C=C2/SC(=O)N(CCC(=O)Nc3ccc(C)cc3)C2=O)cc1OC,i,nt,i,i,nt,nt,
COc1ccc(C=Nn2c(-c3n[nH]c4c3CCC4)n[nH]c2=S)cc1OCc1ccccc1,nt,nt,48.7,nt,45.1,17.4,
Cc1cc(N2C(=O)C(O)=C(C(=O)c3cc4ccccc4o3)C2c2ccc(Cl)cc2)no1 (stereo not drawn),i,i,56.4,i,74.8,38.3,
CCN(c1ccccc1)S(=O)(=O)c1ccc(C(=O)Nc2nnc(-c3ccco3)o2)cc1,i,i,57,i,45,15,
CCOC(=O)c1sc(N/N=C/c2ccccc2)nc1C,i,i,i,i,nt,nt,
CCCCNC(=O)C1c2ccccc2OCC(=O)N1Cc1cccnc1 (stereo not drawn),i,i,i,i,nt,nt,
COc1ccc(/C=C2\SC(=S)N(NS(=O)(=O)c3ccccc3)C2=O)c(OC)c1,i,i,39,i,74,34,DNA CAG DR=i
COc1ccc2c(c1)Cc1cc(NC(=O)c3ccccc3-c3ccccc3C(=O)O)ccc1-2,i,i,63.3,i,65.7,28.3,
O=C(O)COc1ccccc1/C=N/Nc1ccc(S(=O)(=O)Nc2ccc(Cl)cc2)cc1[N+](=O)[O-],i,i,84,i,91,70,
N#C/C(=C(/O)COC(=O)c1ccc(C#N)cc1)c1nc2ccccc2s1,i,i,38,i,40,17,
CCc1nnc(NC(=O)CSc2nc(-c3ccc(F)cc3)cc(-c3ccccc3)c2C#N)s1,i,i,i,i,nt,nt,
CCS(=O)(=O)C1=NN2C(=N)/C(=C\c3ccc(OCCOc4cccc(OC)c4)c(OC)c3)C(=O)N=C2S1,i,i,49,i,91,76,
Cc1ccc(S(=O)(=O)N2[C@@H](c3ccc(F)cc3)C(C(=O)O)=CC[C@H]2c2cccs2)cc1,i,i,43,i,37,9.9,
Cc1cccc(S(=O)(=O)NC(=O)C2(C)CCN2C(=O)C2(c3ccc(Cl)cc3)CCC2)c1 (stereo not drawn),i,i,42.0,i,41.8,10.6,
Cn1c(CNC(=O)c2ccc(Cl)cc2)nnc1SCC(=O)Nc1sc2c(c1C#N)CCCC2,i,i,i,i,nt,nt,

# From PubChem
